Test results: ChEMBL document CHEMBL1122279, “Importance of C-6 chirality in conferring irreversible opioid antagonism to naltrexone-derived affinity labels” (J Med Chem, 1983)

Columns and labels:
[1] = species on record: Cavia porcellus; assay: Irreversible antagonism to morphine was evaluated after 30 min incubation of GPI with the compound at 20 nM conc.; assay type: functional
Method in brief: (§1)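 Guinea pig ileal longitudinal muscle was incubated with compound at the stated concentrations for 30 min, then washed 20 times. […] Result is the agonist IC50 after treatment divided by the control agonist IC50 in the same preparation.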

[2] = species on record: Cavia porcellus; assay: Irreversible antagonism to morphine was evaluated after 30 min incubation of GPI with the compound at 1000 nM conc.; assay type: functional; method in brief: as §1
[3] = species on record: Cavia porcellus; assay: Agonistic activity on the guinea pig ileal longitudinal muscle (GPI) relative to morphine at a dose of 1 uM; assay type: functional, Muscle tissue
[4] = species on record: Cavia porcellus; assay: Irreversible antagonism to nalorphine was evaluated after 30 min incubation of GPI with the compound at 20 nM conc.; assay type: functional; method in brief: as §1
[5] = species on record: Cavia porcellus; assay: Irreversible antagonism to ethylketazocine (EK) was evaluated after 30 min incubation of GPI with the compound at 1000 nM conc.; assay type: functional; method in brief: as §1
[6] = species on record: Cavia porcellus; assay: Irreversible antagonism to morphine was evaluated after 30 min incubation of GPI with the compound at 200 nM conc.; assay type: functional; method in brief: as §1
[7] = species on record: Cavia porcellus; assay: Irreversible antagonism to nalorphine was evaluated after 30 min incubation of GPI with the compound at 200 nM conc.; assay type: functional; method in brief: as §1
[8] = species on record: Cavia porcellus; assay: Irreversible antagonism to ethylketazocine (EK) was evaluated after 30 min incubation of GPI with the compound at 20 nM conc.; assay type: functional; method in brief: as §1
[9] = species on record: Mus musculus; assay: Antagonist potency relative to DADLE at 20 nM concentration; assay type: functional
Method in brief: (§2)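 Mouse vas deferens (Henderson method) was pretreated with compound for 30 min, then washed 20 times. […] Result is the agonist IC50 after treatment divided by the control IC50 in the same tissue. Where the agonist fell short of a full (>70%) response, an IC30 ratio was estimated from the plotted curves.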

[10] = species on record: Cavia porcellus; assay: Irreversible antagonism to ethylketazocine (EK) was evaluated after 30 min incubation of GPI with the compound at 500 nM conc.; assay type: functional; method in brief: as §1
[11] = species on record: Mus musculus; assay: Antagonist potency relative to morphine at 20 nM concentration; assay type: functional; method in brief: as §2
[12] = species on record: Mus musculus; assay: (§3) Agonist activity measured on mouse vas deferens (MVD); assay type: functional
[13] = species on record: Cavia porcellus; assay: Irreversible antagonism to morphine was evaluated after 30 min incubation of GPI with the compound at 500 nM conc.; assay type: functional; method in brief: as §1
[14] = species on record: Mus musculus; assay: Percent of maximum inhibition of contraction of mouse vas deferens (MVD); assay type: functional
[15] = species on record: Mus musculus; assay: Antagonist potency relative to morphine at 200 nM concentration; assay type: functional; method in brief: as §2
[16] = species on record: Cavia porcellus; assay: Agonistic potency on the guinea pig ileal longitudinal muscle (GPI) relative to morphine.; assay type: functional, Muscle tissue
Method in brief: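 Isolated guinea pig ileal longitudinal muscle was prepared by the Rang method. […] Only inhibition of contraction greater than 80% was counted.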

[17] = species on record: Mus musculus; assay: Antagonist potency relative to DADLE at 200 nM concentration; assay type: functional; method in brief: as §2
[18] = species on record: Cavia porcellus; assay: Irreversible antagonistic potency in guinea pig ileal longitudinal muscle (GPI); assay type: functional; settings: Muscle tissue
[19] = species on record: Mus musculus; assay: Irreversible antagonistic potency in mouse vas deferens (MVD); assay type: functional
Method in brief: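 Mouse vas deferens (Henderson method) was pretreated with compound for 30 min, then washed 20 times. Where the agonist fell short of a full (>70%) response, an IC30 ratio was estimated from the plotted curves.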

[20] = species on record: Mus musculus; assay: as §3; assay type: functional, organism-based
[21] = species on record: Mus musculus; assay: Antagonist potency relative to DADLE at 100 nM concentration; assay type: functional; method in brief: as §2
[22] = species on record: Mus musculus; assay: Antagonist potency relative to morphine at 100 nM concentration; assay type: functional; method in brief: as §2
[23] = species on record: Cavia porcellus; assay: Irreversible antagonism to ethylketazocine (EK) was evaluated after 30 min incubation of GPI with the compound at 200 nM conc.; assay type: functional; method in brief: as §1

C=CC(=O)N[C@@H]1CCC2(O)C3Cc4ccc(O)c5c4C2(CCN3CC2CC2)[C@H]1O5 (stereo partly specified)
IC50 ratio [1]: 1.9
IC50 ratio [2]: 2.9
max inhibition [3]: 40%
IC50 ratio [4]: 1.1
IC50 ratio [5]: 1.5
IC50 ratio [6]: 4.2
IC50 ratio [7]: 1.4

Oc1ccc2c3c1O[C@H]1[C@@H](N=C=S)CC[C@@]4(O)C(C2)N(CC2CC2)CCC314 (stereo partly specified)
IC50 ratio [1]: 2.1
IC50 ratio [8]: 0.8
IC50 ratio [9]: 1.2
IC50 ratio [10]: 1.4
IC50 ratio [11]: 3.1
IC30 [12]: 100 nM
IC50 ratio [13]: 2.3
max inhibition [14]: 45%
IC50 ratio [15]: 10.7
IC50 ratio [6]: 2.4
IC50 ratio [7]: 1.2
IC50 ratio [16]: 9.6
IC50 ratio [17]: 6.6

C=CCN1CC[C@]23c4c5ccc(O)c4O[C@H]2[C@@H](O)C=C[C@H]3[C@H]1C5 [NALORPHINE]
IC50 [18]: 51.3 nM

CCC(=O)N[C@H]1CCC2(O)C3Cc4ccc(O)c5c4C2(CCN3CC2CC2)[C@H]1O5 (stereo partly specified)
IC50 ratio [1]: 1.1
IC50 ratio [4]: 0.7
IC50 ratio [6]: 1
IC50 ratio [7]: 0.9
IC50 ratio [16]: 2.9

CC(C)C[C@@H](NC(=O)[C@H](Cc1ccccc1)NC(=O)CNC(=O)[C@@H](C)NC(=O)[C@@H](N)Cc1ccc(O)cc1)C(=O)O [DADLE]
IC50 [19]: 0.357 nM

C=CC(=O)N[C@H]1CCC2(O)C3Cc4ccc(O)c5c4C2(CCN3CC2CC2)[C@H]1O5 (stereo partly specified)
IC50 ratio [1]: 1.2
IC50 ratio [4]: 0.78
IC50 ratio [6]: 1.2
IC50 ratio [7]: 0.8
IC50 ratio [16]: 1.5

Oc1ccc2c3c1O[C@H]1[C@H](N=C=S)CC[C@@]4(O)C(C2)N(CC2CC2)CCC314 (stereo partly specified)
IC50 ratio [1]: 6.9
IC50 ratio [9]: 1.8
IC50 ratio [4]: 1.5
IC50 ratio [11]: 13.8
IC30 [12]: 100 nM
max inhibition [14]: 43%
IC50 ratio [15]: 120
IC50 ratio [6]: 14.9
IC50 ratio [7]: 1.4
IC50 ratio [16]: 1.9
IC50 ratio [17]: 6.9

COC(=O)/C=C\C(=O)N[C@@H]1CC[C@@]2(O)C3Cc4ccc(O)c5c4C2(CCN3CC2CC2)[C@H]1O5 (stereo partly specified)
IC50 ratio [1]: 1.5
IC50 ratio [4]: 1
IC50 ratio [6]: 0.63
IC50 ratio [7]: 0.6
IC50 ratio [16]: 1.1

O=C(CI)N[C@@H]1CCC2(O)C3Cc4ccc(O)c5c4C2(CCN3CC2CC2)[C@H]1O5 (stereo partly specified)
IC50 ratio [1]: 2.4
IC50 [20]: > 1000 nM
max inhibition [3]: 55%
IC50 ratio [4]: 1.2
IC50 ratio [5]: 0.7
IC50 ratio [15]: 20
IC50 ratio [6]: 2.1
IC50 ratio [7]: 1.2
IC50 ratio [17]: 1.8

O=C(CI)N[C@H]1CCC2(O)C3Cc4ccc(O)c5c4C2(CCN3CC2CC2)[C@H]1O5 (stereo partly specified)
IC50 ratio [1]: 0.97
IC50 ratio [4]: 1.2
IC30 [12]: 200 nM
max inhibition [14]: 60%
IC50 ratio [15]: 2.5
IC50 ratio [6]: 1.1
IC50 ratio [7]: 0.87
IC50 ratio [16]: 0.49
IC50 ratio [17]: 1.2

COC(=O)/C=C/C(=O)N[C@@H]1CC[C@@]2(O)[C@H]3Cc4ccc(O)c5c4[C@@]2(CCN3CC2CC2)[C@H]1O5
IC50 ratio [1]: 6
IC50 ratio [8]: 1
IC50 ratio [2]: 18.8
IC50 ratio [21]: 1.8
IC50 ratio [22]: 3.9
IC50 ratio [5]: 1.3
IC50 ratio [23]: 1.2
IC50 ratio [15]: 10.6
IC50 ratio [16]: 5
IC50 ratio [17]: 1.1

CCOc1ccc2c(c1)C1(C)CCN(CC3CC3)C(C2=O)C1C (stereo unspecified) [ETHYLKETAZOCINE]
IC50 [18]: 0.973 nM

COC(=O)/C=C\C(=O)N[C@H]1CC[C@@]2(O)C3Cc4ccc(O)c5c4C2(CCN3CC2CC2)[C@H]1O5 (stereo partly specified)
IC50 ratio [1]: 0.95
IC50 ratio [4]: 0.49
IC50 ratio [6]: 1.1
IC50 ratio [7]: 0.98
IC50 ratio [16]: 0.8

CCC(=O)N[C@@H]1CCC2(O)C3Cc4ccc(O)c5c4C2(CCN3CC2CC2)[C@H]1O5 (stereo partly specified)
IC50 ratio [1]: 1.3
IC50 ratio [4]: 1
IC50 ratio [6]: 1.5
IC50 ratio [7]: 0.85
IC50 ratio [16]: 0.81

COC(=O)/C=C/C(=O)N[C@H]1CC[C@@]2(O)[C@H]3Cc4ccc(O)c5c4[C@@]2(CCN3CC2CC2)[C@H]1O5
IC50 ratio [1]: 1.2
IC50 ratio [4]: 0.92
IC30 [12]: 80 nM
IC50 ratio [23]: 0.86
max inhibition [14]: 60%
IC50 ratio [15]: 0.52
IC50 ratio [6]: 0.87
IC50 ratio [16]: 7.3
IC50 ratio [17]: 0.37
